Active and inactive are the calls of the source. No cut-off for these calls is given here.
How the values were obtained:
[1] = target: T1, Histone-lysine N-methyltransferase, H3 lysine-79 specific (Homo sapiens, UniProt Q8TEK3); test: Inhibition of 0.5 nM DOT1L (2 to 416 residues) (unknown origin) using biotinylated nucleosome as substrate and [3H]SAM as co-factor preincubated for 30 mins followed by substrate and cofactor addition and measured after 90 mins by scintillation proximity assay
Target sequence in this assay (Q8TEK3 whole entry, the tested form may be a part): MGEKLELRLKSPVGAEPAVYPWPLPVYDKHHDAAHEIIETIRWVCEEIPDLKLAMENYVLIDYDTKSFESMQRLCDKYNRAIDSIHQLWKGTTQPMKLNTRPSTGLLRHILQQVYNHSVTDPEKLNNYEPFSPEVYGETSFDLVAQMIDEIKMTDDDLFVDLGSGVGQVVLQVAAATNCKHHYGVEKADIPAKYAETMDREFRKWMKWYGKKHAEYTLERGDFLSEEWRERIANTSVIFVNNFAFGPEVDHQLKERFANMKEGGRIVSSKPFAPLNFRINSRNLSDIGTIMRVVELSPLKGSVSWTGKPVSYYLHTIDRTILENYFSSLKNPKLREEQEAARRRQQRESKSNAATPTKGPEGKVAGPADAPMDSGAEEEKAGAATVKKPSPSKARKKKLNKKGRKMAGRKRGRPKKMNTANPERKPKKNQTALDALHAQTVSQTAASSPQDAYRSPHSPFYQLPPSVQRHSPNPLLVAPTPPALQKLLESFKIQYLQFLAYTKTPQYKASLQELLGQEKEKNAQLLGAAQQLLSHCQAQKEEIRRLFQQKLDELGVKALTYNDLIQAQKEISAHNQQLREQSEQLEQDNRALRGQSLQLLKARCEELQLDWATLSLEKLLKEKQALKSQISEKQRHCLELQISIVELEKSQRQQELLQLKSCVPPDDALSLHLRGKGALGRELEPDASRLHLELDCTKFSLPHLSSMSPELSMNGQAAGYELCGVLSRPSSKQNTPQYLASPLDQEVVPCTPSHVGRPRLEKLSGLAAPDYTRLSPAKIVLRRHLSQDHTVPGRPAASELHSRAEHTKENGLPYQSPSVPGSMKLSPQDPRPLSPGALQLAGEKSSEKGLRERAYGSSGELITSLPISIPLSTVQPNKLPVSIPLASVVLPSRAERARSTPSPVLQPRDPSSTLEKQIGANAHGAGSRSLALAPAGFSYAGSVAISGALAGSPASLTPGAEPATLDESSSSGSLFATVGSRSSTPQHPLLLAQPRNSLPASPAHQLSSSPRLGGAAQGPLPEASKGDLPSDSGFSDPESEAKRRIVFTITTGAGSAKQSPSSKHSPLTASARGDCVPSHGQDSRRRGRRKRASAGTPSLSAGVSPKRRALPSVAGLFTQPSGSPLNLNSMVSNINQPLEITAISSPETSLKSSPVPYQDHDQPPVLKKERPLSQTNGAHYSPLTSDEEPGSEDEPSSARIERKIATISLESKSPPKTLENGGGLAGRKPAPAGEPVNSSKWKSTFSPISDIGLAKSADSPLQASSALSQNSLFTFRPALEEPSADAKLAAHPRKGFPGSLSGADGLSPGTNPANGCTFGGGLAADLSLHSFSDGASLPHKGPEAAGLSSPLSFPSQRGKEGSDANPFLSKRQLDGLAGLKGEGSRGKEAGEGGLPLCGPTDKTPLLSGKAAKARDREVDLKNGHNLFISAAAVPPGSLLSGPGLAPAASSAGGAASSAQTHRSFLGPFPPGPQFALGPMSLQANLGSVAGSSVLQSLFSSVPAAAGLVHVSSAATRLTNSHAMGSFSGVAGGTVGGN

Mus musculus [2] = test: In vivo inhibition of DOT1L in NOD-SCID mouse xenografted with human MV4-11 cells assessed as reduction in HOXA9 gene expression at 75 mg/kg, sc administered qd for 20 days by qPCR analysis; conditions: MV4-11, sc, 480 h
Mus musculus [3] = test: In vivo inhibition of DOT1L in NOD-SCID mouse xenografted with human MV4-11 cells assessed as reduction in H3K79 dimethylation at 75 mg/kg, sc administered bid for 20 days
Mus musculus [4] = test: In vivo inhibition of DOT1L in NOD-SCID mouse xenografted with human MV4-11 cells assessed as reduction in MEIS1 gene expression at 75 mg/kg, sc administered bid for 20 days by qPCR analysis; conditions: MV4-11, sc, 480 h
[5] = target: T1, Histone-lysine N-methyltransferase, H3 lysine-79 specific; test: Inhibition of DOT1L in human HeLa cells assessed as reduction in H3K79 dimethylation measured after 72 hrs by ELISA; assay type: cell-based
Target sequence in this assay (Q8TEK3 whole entry, looked up, the tested form may be a part): as the sequence (Q8TEK3 whole entry, the tested form may be a part) above

[6] = Drug uptake in C57BL/6 mouse at 50 mg/kg, sc administered twice daily for 7 days; assay type: ADME, organism-based; conditions: in vivo, 168 h
Mus musculus [7] = test: In vivo inhibition of DOT1L in NOD-SCID mouse xenografted with human MV4-11 cells assessed as reduction in MEIS1 gene expression at 75 mg/kg, sc administered qd for 20 days by qPCR analysis; conditions: MV4-11, sc, 480 h
[8] = Toxicity in NOD-SCID mouse xenografted with human MV4-11 cells assessed as change in body weight at 75 mg/kg, sc administered qd for 20 days; conditions: in vivo, 480 h
Mus musculus [9] = test: In vivo inhibition of DOT1L in NOD-SCID mouse xenografted with human MV4-11 cells assessed as reduction in H3K79 dimethylation at 75 mg/kg, sc administered twice daily for 20 days
Mus musculus [10] = test: In vivo inhibition of DOT1L in NOD-SCID mouse xenografted with human MV4-11 cells assessed as reduction in HOXA9 gene expression at 75 mg/kg, sc administered bid for 20 days by qPCR analysis; conditions: MV4-11, sc, 480 h
Mus musculus [11] = test: In vivo inhibition of DOT1L in NOD-SCID mouse xenografted with human MV4-11 cells assessed as reduction in H3K79 dimethylation at 75 mg/kg, sc administered once daily for 20 days by ELISA
MV4-11 [12] = test: Antitumor activity against human MV4-11 cells xenografted in NOD-SCID mouse assessed as tumor growth inhibition at 75 mg/kg, sc administered bid for 20 days; conditions: MV4-11, sc, 480 h, read-out: TGI
[13] = target: T1, Histone-lysine N-methyltransferase, H3 lysine-79 specific; test: Inhibition of DOT1L in human MOLM13 cells assessed as reduction in HOXA9 gene expression incubated for 72 hrs by bright-glo luciferase reporter gene assay; assay type: cell-based
Target sequence in this assay (Q8TEK3 whole entry, looked up, the tested form may be a part): as the sequence (Q8TEK3 whole entry, the tested form may be a part) above

[14] = target: T1, Histone-lysine N-methyltransferase, H3 lysine-79 specific; test: Inhibition of 0.05 nM DOT1L (2 to 416 residues) (unknown origin) using biotinylated nucleosome as substrate and [3H]SAM as co-factor preincubated for 30 mins followed by substrate and cofactor addition and measured after 180 mins by scintillation proximity assay
Target sequence in this assay (Q8TEK3 whole entry, the tested form may be a part): as above

[15] = Lipophilicity, log D of the compound at pH 7.4; assay type: physicochemical; conditions: buffer
[16] = Toxicity in NOD-SCID mouse xenografted with human MV4-11 cells assessed as change in body weight at 75 mg/kg, sc administered bid for 20 days; conditions: in vivo, 480 h
MV4-11 [17] = test: Antitumor activity against human MV4-11 cells xenografted in NOD-SCID mouse assessed as tumor growth inhibition at 75 mg/kg, sc qd administered for 20 days
Cytochrome P450 3A4 = Cytochrome P450 3A4 (Homo sapiens, UniProt P08684); test: Induction of CYP3A4 in human hepatocytes; assay type: ADME, cell-based
Chain of Cytochrome P450 3A4 (P08684 whole entry): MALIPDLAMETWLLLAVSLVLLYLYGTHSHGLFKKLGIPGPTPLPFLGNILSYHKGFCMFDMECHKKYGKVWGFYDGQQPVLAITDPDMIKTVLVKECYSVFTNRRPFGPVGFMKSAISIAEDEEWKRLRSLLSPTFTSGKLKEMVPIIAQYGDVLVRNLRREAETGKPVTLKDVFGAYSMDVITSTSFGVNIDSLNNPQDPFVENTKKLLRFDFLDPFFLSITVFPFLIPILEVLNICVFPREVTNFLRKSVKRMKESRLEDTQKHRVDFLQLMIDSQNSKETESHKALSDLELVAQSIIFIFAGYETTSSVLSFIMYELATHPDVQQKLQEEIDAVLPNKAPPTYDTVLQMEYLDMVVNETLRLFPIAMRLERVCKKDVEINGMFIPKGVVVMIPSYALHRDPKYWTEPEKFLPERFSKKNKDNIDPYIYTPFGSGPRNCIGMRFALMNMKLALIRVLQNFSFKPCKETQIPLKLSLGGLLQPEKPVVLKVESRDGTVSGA

[18] = AUC (0 to 12 hrs) in C57BL/6 mouse at 100 mg/kg, po bid for 20 days; assay type: ADME, organism-based; design: dose 100 mg/kg, time < 12 hr, route oral; conditions: in vivo
[19] = Cmax in C57BL/6 mouse at 100 mg/kg, po bid for 20 days; assay type: ADME, organism-based; design: dose 100 mg/kg, route oral; conditions: in vivo
[20] = AUC (0 to 12 hrs) in C57BL/6 mouse at 100 mg/kg, po administered as single dose; assay type: ADME, organism-based; design: dose 100 mg/kg, time < 12 hr, route oral; conditions: in vivo
[21] = Induction of CYP3A4 in rat hepatocytes; assay type: ADME, cell-based
[22] = Cmax in C57BL/6 mouse at 100 mg/kg, po administered as single dose; assay type: ADME, organism-based; design: dose 100 mg/kg, route oral; conditions: in vivo
Mus musculus [23] = test: In vivo inhibition of DOT1L in C57BL/6 mouse xenografted with human MV4-11 cells assessed as reduction in MEIS1 gene expression at 200 mg/kg, administered twice daily for 23 days by qPCR analysis; assay type: functional, organism-based
[24] = Oral bioavailability in C57BL/6 mouse at 3 mg/kg measured upto 24 hrs by LC-MS/MS analysis; assay type: ADME, organism-based; conditions: in vivo
Mus musculus [25] = test: In vivo inhibition of DOT1L in C57BL/6 mouse xenografted with human MV4-11 cells assessed as reduction in H3K79 dimethylation at 200 mg/kg, administered twice daily for 23 days by ELISA relative to control; assay type: functional; conditions: 552 h
Mus musculus [26] = test: In vivo inhibition of DOT1L in C57BL/6 mouse xenografted with human MV4-11 cells assessed as reduction in HOXA9 gene expression at 200 mg/kg, administered twice daily for 23 days by qPCR analysis; assay type: functional, organism-based
[27] = Oral bioavailability in Sprague-Dawley Crl:CD(SD) rat at 3 mg/kg measured upto 24 hrs by LC-MS/MS analysis; assay type: ADME, organism-based; conditions: in vivo
MV4-11 [28] = test: Antitumor activity against human MV4-11 cells xenografted in C57BL/6 mouse assessed as tumor growth inhibition at 200 mg/kg, administered twice daily for 23 days; assay type: functional, organism-based
Outline: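 Mice bearing subcutaneous MV4-11 xenografts were treated for 23 days at 200 mg/kg twice daily. Tumor growth inhibition was assessed against control.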

[29] = Intrinsic clearance in rat liver microsomes; assay type: ADME, Microsome; conditions: read-out: CLH
MV4-11 [30] = test: Antitumor activity against human MV4-11 cells xenografted in sc dosed C57BL/6 mouse assessed as reduction in tumor growth at => MTD; assay type: functional, organism-based

NS(=O)(=O)c1ccc(NC(c2ccccc2)c2ccccc2)c([N+](=O)[O-])c1
IC50 [1]: 8.5 µM

COc1nc(N)nc(Nc2cc(S(N)(=O)=O)ccc2N[C@@H](c2cccc3c2OC(F)(F)O3)c2ncccc2Cl)n1
inhibition in vivo at 75 mg/kg (Mus musculus [2]): 25% | inhibition (Mus musculus [3]): Active | inhibition in vivo at 75 mg/kg (Mus musculus [4]): 74% | ED50 [5]: 0.0029 µM | Drug uptake [6]: Active | inhibition in vivo at 75 mg/kg (Mus musculus [7]): 53% | Activity [8]: Non-Toxic | inhibition (Mus musculus [9]): Active | inhibition in vivo at 75 mg/kg (Mus musculus [10]): 53% | inhibition (Mus musculus [11]): Active | inhibition in vivo at 75 mg/kg (MV4-11 [12]): 73% | ED50 [13]: 0.03 µM | IC50 [14]: 0.00017 µM | logD [15]: 3.5 | Activity [16]: Non-Toxic | TGI (MV4-11 [17]): inactive

COc1nc(Nc2cc(S(C)(=O)=O)ccc2N[C@@H](c2cccc(Cl)c2F)c2ncccc2F)nc(OC)n1
ED50 [5]: 0.043 µM | Activity (Cytochrome P450 3A4): Active | AUC at 12 h [18]: 47 µM·h | IC50 [14]: 0.00059 µM | Cmax [19]: 12 µM | AUC(0-t) at 12 h [20]: 216 µM·h | Activity [21]: Active | Cmax [22]: 24 µM

CS(=O)(=O)c1ccc(NC(c2cccc(Cl)c2)c2ccccn2)c([N+](=O)[O-])c1 (racemic)
IC50 [1]: 4.6 µM

COc1nc(Nc2cc(S(C)(=O)=O)ccc2N[C@@H](c2cccc3c2OC(F)(F)O3)c2ncccc2Cl)nc(OC)n1
ED50 [5]: 0.012 µM | ED50 [13]: 0.17 µM | IC50 [14]: 0.00019 µM

CS(=O)(=O)c1ccc(N[C@H](c2ccccn2)c2cccc(Cl)c2F)c(Nc2nccc(C(N)=O)n2)c1
inhibition (Mus musculus [23]): inactive | bioavailability [24]: 26% | ED50 [5]: 0.3 µM | inhibition in vivo at 200 mg/kg (Mus musculus [25]): 50% | inhibition (Mus musculus [26]): inactive | bioavailability [27]: 36% | ED50 [13]: 4.5 µM | IC50 [14]: 0.0021 µM | TGI (MV4-11 [28]): inactive | IC50 [1]: 0.0039 µM

CS(=O)(=O)c1ccc(N[C@@H](c2cccc(Cl)c2)c2ccccn2)c(Nc2ncccn2)c1
microsomal CLint [29]: 553 µL/min/mg | IC50 [1]: 0.27 µM

CS(=O)(=O)c1ccc(N[C@H](c2cccc(Cl)c2)c2ccccn2)c(Nc2ncccn2)c1
IC50 [1]: 22.8 µM

CS(=O)(=O)c1ccc(N[C@H](c2ccccn2)c2cccc(Cl)c2F)c(Nc2ncccn2)c1
microsomal CLint [29]: 50 µL/min/mg | IC50 [1]: 0.097 µM

CS(=O)(=O)c1ccc(N[C@@H](c2cccc(Cl)c2F)c2ncccc2F)c(Nc2ncccn2)c1
IC50 [1]: 0.016 µM

CC(C)N(C[C@H]1O[C@@H](n2cnc3c(N)ncnc32)[C@H](O)[C@@H]1O)[C@H]1C[C@@H](CCc2nc3cc(C(C)(C)C)ccc3[nH]2)C1
Activity (MV4-11 [30]): inactive

Source: ChEMBL document CHEMBL4406923, “New Potent DOT1L Inhibitors for in Vivo Evaluation in Mouse” (ACS Med Chem Lett, 2019)
